Experimental data: ChEMBL document CHEMBL3627597, “Synthesis of Fluorine-Containing Phosphodiesterase 10A (PDE10A) Inhibitors and the In Vivo Evaluation of F-18 Labeled PDE10A PET Tracers in Rodent and Nonhuman Primate” (J Med Chem, 2015); call rule not given here

What was measured:
Rattus norvegicus [1] = assay: Biodistribution in Sprague-Dawley rat fat tissue at 1.48 to 2.22 MBq, iv measured at 30 mins by gamma counting analysis; type: ADME, organism-based, Adipose tissue; conditions: in vivo, 0.5 h
Procedure, shortened: (§1)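 Male Sprague-Dawley rats (250 - 400 g), tail-vein injection of 1.48 - 2.22 MBq radiotracer under 2.5% isoflurane in oxygen; n=4 per time point, euthanized at 5, 30 and 60 min p.i. Brain regions obtained by gross dissection; peripheral tissues collected. Samples weighed, gamma-counted against a diluted-injectate standard; %ID/g calculated.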

Caudate = assay: Drug uptake in cynomolgus monkey caudate at 185 to 259 MBq, iv measured over 180 mins by micro PET image analysis; type: ADME, organism-based, Macaca fascicularis, Caudate nucleus; conditions: in vivo, 3 h
Procedure, shortened: (§2)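 Adult male cynomolgus macaques (~4–6 kg), three studies per tracer, fasted 12 h. Induction with ketamine 10 mg/kg plus glycopyrrolate 0.13 mg/kg i.m. Transmission scans of 10 min for positioning and 45 min for attenuation correction, then a 3 h dynamic microPET emission scan after venous injection of 185 - 259 MBq. ROI time-activity curves expressed as SUV (body weight and injected dose).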

Bone [2] = assay: Biodistribution in Sprague-Dawley rat bone at 1.48 to 2.22 MBq, iv measured at 30 mins by gamma counting analysis; type: ADME, organism-based, Bone element; conditions: in vivo, 0.5 h; procedure, shortened: as §1
[3] = Metabolic stability in cynomolgus monkey plasma assessed as compound remaining at 185 to 259 MBq, iv measured at 30 mins by HPLC analysis; type: ADME, organism-based, Macaca fascicularis; conditions: read-out: Stability
Procedure, shortened: (§3)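 Arterial blood (~1.5 mL) drawn at 2, 15, 30, 60 and 90 min p.i. into heparinized syringes, then centrifuged to plasma. Plasma deproteinated with 2 parts ice-cold methanol. Extract run on C-18 HPLC, MeCN/0.1 M ammonium formate pH 4.5, 0.9 mL/min, UV 254 nm. 1-min fractions over 16 min were well-counted and decay-corrected; parent percentage taken from recovered activity.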

Blood [4] = assay: Biodistribution in Sprague-Dawley rat blood at 1.48 to 2.22 MBq, iv measured at 30 mins by gamma counting analysis; type: ADME, organism-based; conditions: in vivo, 0.5 h; procedure, shortened: as §1
Putamen = assay: Drug uptake in cynomolgus monkey putamen at 185 to 259 MBq, iv measured over 180 mins by micro PET image analysis; type: ADME, organism-based, Macaca fascicularis; conditions: in vivo, 3 h; procedure, shortened: as §2
[5] = Ratio of drug level in striatum to cerebellum in Sprague-Dawley rat at 1.48 to 2.22 MBq, iv measured at 5 to 30 mins by gamma counting analysis; type: ADME, organism-based; conditions: in vivo
Procedure, shortened: (§4)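 Striatum, cerebellum and cortex obtained by gross dissection from Sprague-Dawley rats (250 - 400 g, n=4 per time point) after tail-vein injection of 1.48 - 2.22 MBq under isoflurane anesthesia. Tissues weighed and gamma-counted with an injectate standard to give %ID/g; ratios taken from striatal versus non-target uptake.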

Bone [6] = assay: Biodistribution in Sprague-Dawley rat bone at 1.48 to 2.22 MBq, iv measured at 5 mins by gamma counting analysis; type: ADME, organism-based, Bone element; conditions: in vivo; procedure, shortened: as §1
Rattus norvegicus [7] = assay: Biodistribution in Sprague-Dawley rat fat tissue at 1.48 to 2.22 MBq, iv measured at 60 mins by gamma counting analysis; type: ADME, organism-based, Adipose tissue; conditions: in vivo, 1 h; procedure, shortened: as §1
Blood [8] = assay: Biodistribution in Sprague-Dawley rat blood at 1.48 to 2.22 MBq, iv measured at 5 mins by gamma counting analysis; type: ADME, organism-based; conditions: in vivo; procedure, shortened: as §1
[9] = Metabolic stability in cynomolgus monkey plasma assessed as compound remaining at 185 to 259 MBq, iv measured at 2 mins by HPLC analysis; type: ADME, organism-based, Macaca fascicularis; conditions: read-out: Stability; procedure, shortened: as §3
Liver [10] = assay: Biodistribution in Sprague-Dawley rat liver at 1.48 to 2.22 MBq, iv measured at 30 mins by gamma counting analysis; type: ADME, organism-based; conditions: in vivo, 0.5 h; procedure, shortened: as §1
Nucleic Acid [11] = assay: Ratio of drug level in striatum to temporal region in cynomolgus monkey at 185 to 259 MBq, iv measured at 40 mins by micro PET image analysis; type: ADME, organism-based, Macaca fascicularis; conditions: in vivo
Procedure, shortened: (§5)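 Adult male cynomolgus macaques (~4–6 kg), three independent PET studies per tracer on a microPET Focus 220. Animals fasted 12 h and anesthetized with ketamine (10 mg/kg) plus glycopyrrolate (0.13 mg/kg) i.m. A 10 min positioning transmission scan and a 45 min attenuation transmission scan were run, then a 3 h dynamic emission scan after venous tracer injection. Regional TACs came from ROIs, expressed as SUV (body weight, injected dose).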

Nucleic Acid [12] = assay: Ratio of drug level in striatum to cortex in Sprague-Dawley rat at 1.48 to 2.22 MBq, iv measured at 5 to 30 mins by gamma counting analysis; type: ADME, organism-based; conditions: in vivo; procedure, shortened: as §4
Muscle tissue [13] = assay: Biodistribution in Sprague-Dawley rat muscle at 1.48 to 2.22 MBq, iv measured at 30 mins by gamma counting analysis; type: ADME, organism-based; conditions: in vivo, 0.5 h; procedure, shortened: as §1
Blood [14] = assay: Biodistribution in Sprague-Dawley rat blood at 1.48 to 2.22 MBq, iv measured at 60 mins by gamma counting analysis; type: ADME, organism-based; conditions: in vivo, 1 h; procedure, shortened: as §1
Kidney [15] = assay: Biodistribution in Sprague-Dawley rat kidney at 1.48 to 2.22 MBq, iv measured at 5 mins by gamma counting analysis; type: ADME, organism-based; conditions: in vivo; procedure, shortened: as §1
Liver [16] = assay: Biodistribution in Sprague-Dawley rat liver at 1.48 to 2.22 MBq, iv measured at 60 mins by gamma counting analysis; type: ADME, organism-based; conditions: in vivo, 1 h; procedure, shortened: as §1
Nucleic Acid [17] = assay: Ratio of drug level in striatum to midbrain region in cynomolgus monkey at 185 to 259 MBq, iv measured at 40 mins by micro PET image analysis; type: ADME, organism-based, Macaca fascicularis, Brain; conditions: in vivo; procedure, shortened: as §5
Rattus norvegicus [18] = assay: Biodistribution in Sprague-Dawley rat fat tissue at 1.48 to 2.22 MBq, iv measured at 5 mins by gamma counting analysis; type: ADME, organism-based, Adipose tissue; conditions: in vivo; procedure, shortened: as §1
Striatum = assay: Biodistribution in Sprague-Dawley rat striatum at 1.48 to 2.22 MBq, iv measured at 30 mins by gamma counting analysis; type: ADME, organism-based; conditions: in vivo, 0.5 h; procedure, shortened: as §1
Plasma = assay: Retention time of the compound in cynomolgus monkey plasma at 185 to 259 MBq, iv by HPLC analysis; type: ADME, organism-based, Macaca fascicularis; procedure, shortened: as §3
Muscle tissue [19] = assay: Biodistribution in Sprague-Dawley rat muscle at 1.48 to 2.22 MBq, iv measured at 5 mins by gamma counting analysis; type: ADME, organism-based; conditions: in vivo; procedure, shortened: as §1
Muscle tissue [20] = assay: Biodistribution in Sprague-Dawley rat muscle at 1.48 to 2.22 MBq, iv measured at 60 mins by gamma counting analysis; type: ADME, organism-based; conditions: in vivo, 1 h; procedure, shortened: as §1
Brain [21] = assay: Biodistribution in Sprague-Dawley rat brain at 1.48 to 2.22 MBq, iv measured at 30 mins by gamma counting analysis; type: ADME, organism-based; conditions: in vivo, 0.5 h; procedure, shortened: as §1
Nucleic Acid [22] = assay: Ratio of drug level in striatum to cerebellum in cynomolgus monkey at 185 to 259 MBq, iv measured at 40 mins by micro PET image analysis; type: ADME, organism-based, Macaca fascicularis; conditions: in vivo; procedure, shortened: as §5
[23] = Metabolic stability in cynomolgus monkey plasma assessed as compound remaining at 185 to 259 MBq, iv measured at 90 mins by HPLC analysis; type: ADME, organism-based, Macaca fascicularis; conditions: read-out: Stability; procedure, shortened: as §3
Liver [24] = assay: Biodistribution in Sprague-Dawley rat liver at 1.48 to 2.22 MBq, iv measured at 5 mins by gamma counting analysis; type: ADME, organism-based; conditions: in vivo; procedure, shortened: as §1
Nucleic Acid [25] = assay: Ratio of drug level in striatum to hippocampus in cynomolgus monkey at 185 to 259 MBq, iv measured at 40 mins by micro PET image analysis; type: ADME, organism-based, Macaca fascicularis; conditions: in vivo; procedure, shortened: as §5
Nucleic Acid [26] = assay: Ratio of drug level in striatum to white matter in cynomolgus monkey at 185 to 259 MBq, iv measured at 40 mins by micro PET image analysis; type: ADME, organism-based, Macaca fascicularis; conditions: in vivo; procedure, shortened: as §5
Kidney [27] = assay: Biodistribution in Sprague-Dawley rat kidney at 1.48 to 2.22 MBq, iv measured at 30 mins by gamma counting analysis; type: ADME, organism-based; conditions: in vivo, 0.5 h; procedure, shortened: as §1
[28] = Metabolic stability in cynomolgus monkey plasma assessed as compound remaining at 185 to 259 MBq, iv measured at 60 mins by HPLC analysis; type: ADME, organism-based, Macaca fascicularis; conditions: read-out: Stability; procedure, shortened: as §3
Bone [29] = assay: Biodistribution in Sprague-Dawley rat bone at 1.48 to 2.22 MBq, iv measured at 60 mins by gamma counting analysis; type: ADME, organism-based, Bone element; conditions: in vivo, 1 h; procedure, shortened: as §1
Nucleic Acid [30] = assay: Ratio of drug level in striatum to frontal in cynomolgus monkey at 185 to 259 MBq, iv measured at 40 mins by micro PET image analysis; type: ADME, organism-based, Macaca fascicularis; conditions: in vivo; procedure, shortened: as §5
Kidney [31] = assay: Biodistribution in Sprague-Dawley rat kidney at 1.48 to 2.22 MBq, iv measured at 60 mins by gamma counting analysis; type: ADME, organism-based; conditions: in vivo, 1 h; procedure, shortened: as §1
Brain [32] = assay: Biodistribution in Sprague-Dawley rat brain at 1.48 to 2.22 MBq, iv measured at 5 mins by gamma counting analysis; type: ADME, organism-based; conditions: in vivo; procedure, shortened: as §1
Brain [33] = assay: Biodistribution in Sprague-Dawley rat brain at 1.48 to 2.22 MBq, iv measured at 60 mins by gamma counting analysis; type: ADME, organism-based; conditions: in vivo, 1 h; procedure, shortened: as §1
Nucleic Acid [34] = assay: Ratio of drug level in striatum to occipital in cynomolgus monkey at 185 to 259 MBq, iv measured at 40 mins by micro PET image analysis; type: ADME, organism-based, Macaca fascicularis; conditions: in vivo; procedure, shortened: as §5
[35] = Metabolic stability in cynomolgus monkey plasma assessed as compound remaining at 185 to 259 MBq, iv measured at 15 mins by HPLC analysis; type: ADME, organism-based, Macaca fascicularis; conditions: read-out: Stability; procedure, shortened: as §3

Drug uptake (Rattus norvegicus [1]): 0.302 % ID/g | Drug uptake (Caudate): Active | Drug uptake (Bone [2]): 0.091 % ID/g | remaining at 0.5 h [3]: 90% | Drug uptake (Blood [4]): 0.226 % ID/g | Drug uptake (Putamen): Active | Ratio [5]: > 2 | Drug uptake (Bone [6]): 0.189 % ID/g | Drug uptake (Rattus norvegicus [7]): 0.259 % ID/g | Drug uptake (Blood [8]): 0.362 % ID/g | remaining at 2 min [9]: 98% | Drug uptake (Liver [10]): 6.98 % ID/g | Ratio (Nucleic Acid [11]): > 3 | Ratio (Nucleic Acid [12]): > 2 | Drug uptake (Muscle tissue [13]): 0.134 % ID/g | Drug uptake (Blood [14]): 0.215 % ID/g | Drug uptake (Kidney [15]): 2.2 % ID/g | Drug uptake (Liver [16]): 3.29 % ID/g | Ratio (Nucleic Acid [17]): > 3 | Drug uptake (Rattus norvegicus [18]): 0.213 % ID/g | Drug uptake (Striatum): Active | Retention_time (Plasma): 10.5 min | Drug uptake (Muscle tissue [19]): 0.247 % ID/g | Drug uptake (Muscle tissue [20]): 0.132 % ID/g | Drug uptake (Brain [21]): 0.078 % ID/g | Ratio (Nucleic Acid [22]): > 3 | remaining at 1.5 h [23]: 57% | Drug uptake (Liver [24]): 6.88 % ID/g | Ratio (Nucleic Acid [25]): > 3 | Ratio (Nucleic Acid [26]): > 3 | Drug uptake (Kidney [27]): 1.055 % ID/g | remaining at 1 h [28]: 75% | Drug uptake (Bone [29]): 0.142 % ID/g | Ratio (Nucleic Acid [30]): > 3 | Drug uptake (Kidney [31]): 0.765 % ID/g | Drug uptake (Brain [32]): 0.118 % ID/g | Drug uptake (Brain [33]): 0.101 % ID/g | Ratio (Nucleic Acid [34]): > 3 | remaining at 0.25 h [35]: 93%
Structure (SMILES): Cn1cc(-c2ccncc2)c(-c2ccc(OCc3cc(OCC[18F])c4ccccc4n3)cc2)n1
